Screening results: PubChem BioAssay, several laboratories
m-calpain inh = blocks pig calpain II enzyme activity; purified calpain II, fluorogenic peptide substrate, 30 min; inhibition, % at 16 µM; 0.37% of 220,000 active;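 active means inhibition above about 50%, limit read from the data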
NPY-Y1 PAM-ag = human NPY-Y1 potentiation or agonism, primary screen. NPY-Y1 expressing cells, potentiator/agonist activation. 0.37% of 220,000 active. P25929. activation, % at 3.6 µM; in the data active means activation above about 33%, passing the limit was not always enough;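 further: cells stimulated with NPY at EC10 then isoproterenol at EC100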
Target sequence (P25929 whole entry, looked up): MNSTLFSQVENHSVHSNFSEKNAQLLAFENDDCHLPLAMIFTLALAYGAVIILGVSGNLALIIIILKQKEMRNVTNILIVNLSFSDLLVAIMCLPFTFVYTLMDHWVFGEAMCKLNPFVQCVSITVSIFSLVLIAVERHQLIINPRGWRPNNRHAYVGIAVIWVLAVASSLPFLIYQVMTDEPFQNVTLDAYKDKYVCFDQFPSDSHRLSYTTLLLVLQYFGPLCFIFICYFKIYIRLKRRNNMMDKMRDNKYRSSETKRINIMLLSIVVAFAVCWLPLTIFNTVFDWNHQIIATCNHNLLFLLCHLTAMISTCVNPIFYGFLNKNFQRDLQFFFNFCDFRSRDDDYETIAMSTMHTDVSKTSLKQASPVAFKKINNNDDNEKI
TbHK1 inh = T. brucei hexokinase 1 inhibition; recombinant TbHK1, G6PDH-coupled NADH A340; inhibition, % at 10 µM; 0.11% of 220,000 active; AID 1430;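 active means inhibition of 50% or more in the single-dose primary screen; inactive means inhibition below 50%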
NPY2 pot ag = human NPY-Y2 potentiation or agonism, primary screen; cells expressing NPY-Y2, potentiator/agonist read-out; activation, % at 3.6 µM; 0.45% of 220,000 active; in the data active means activation above about 27%;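 further: cells stimulated with NPY near EC25 plus isoproterenol at EC100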
NPY-Y2 antag = antagonists of human neuropeptide Y receptor Y2; P49146; NPY-Y2 expressing cells, antagonist mode; inhibition, % at 2.7 µM; 0.99% of 140,000 active; AID 793; in the data active means inhibition above about 17%
NPY-Y1 antag = NPY-Y1 (human) receptor antagonism | P25929 | HEK293-CNG Y1 cells, membrane potential fluorescence; NPY at EC95, then isoproterenol | inhibition, % at 3.6 µM | 1% of 200,000 active | AID 1040;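 active means inhibition above the campaign mean inhibition of all tested compounds plus 3 SD, cut at about 20% in these data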
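Test system – HEK293 Y1/CNG channel cell line · Also added – NPY agonist 25 nM, then isoproterenol 1 µM plus Ro 20-1724 25 µM · Compound dosing – one concentration, 3.6 µM, in 0.4% DMSO · Schedule – compound incubation 1 h at room temperature, readout 45 min post-stimulation · Technique – fluorescence, membrane potential probe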
Hits are given with their value; - = inactive; . = no result shown. Rows were chosen to be rich in hits. Some 2.3% of all compounds tested hit in one or more screens of this group.

SMILES | m-calpain inh | NPY-Y1 PAM-ag | TbHK1 inh | NPY2 pot ag | NPY-Y2 antag | NPY-Y1 antag
CCCc1nc2ccccc2c(C(=O)OC(C)C(=O)NCc2ccc3c(c2)OCO3)c1CC (configuration not stated) | - | - | - | - | 19 | 25
CCOC(=O)c1cnc(SCCN2CCOCC2)nc1N | - | - | - | - | . | -
N#Cc1nc(COc2ccccc2)oc1N1CCN(Cc2ccccc2)CC1 | - | - | - | - | 27.6 | 20.9
CC1C(c2ccccc2)N(C)C(c2ccccc2)C(C)C1(O)C#Cc1ccccc1 (configuration not stated) | - | - | - | - | 18 | -
CC1(C)CCCN(C(=O)c2ccc3c(c2NCCO)C(=O)c2ccccc2C3=O)C1 | - | 50.5 | - | 53.8 | - | -
O=C(NC(=S)Nc1ccccn1)c1cccc([N+](=O)[O-])c1 | - | - | - | - | . | .
O=C(Cc1cccc(C(F)(F)F)c1)Nc1ccccc1 | - | - | - | - | . | -
Oc1ccc(Oc2ccc3c(C(F)(F)F)cc(C(F)(F)F)nc3n2)cc1 | - | 39.7 | - | 49.1 | - | -
Cc1ccc(CNC(=O)c2oc3ccc(S(=O)(=O)N4CCOCC4)cc3c2C)cc1 | 57 | - | - | - | - | -
COc1ccccc1OCC(O)CNCc1ccc2c(c1)OCO2 (configuration not stated) | - | 78.8 | - | 48.0 | . | .
CN1CCc2c1nc1ccccc1c2N=C1CCCN1Cc1ccccc1 | - | - | - | - | 21.9 | 22.4
Cn1c(N)c(C(=O)COC(=O)c2ncc(Cl)c(Cl)c2Cl)c(=O)n(C)c1=O | 62 | - | - | - | . | -
C[C@H]1CC[C@H]2C(=O)N3[C@H](c4cccc(N5CCCC5=O)c4)[C@@H](C)CC[C@H]3C(=O)N2[C@@H]1c1cccc(N2CCCC2=O)c1 | - | - | - | - | - | -
CC(C)Cn1c(N)c(C(=O)COC(=O)c2ccc(Cl)cc2)c(=O)n(C)c1=O | 81 | - | - | - | . | -
CCC(=O)N(CCC(c1ccccc1)c1ccco1)Cc1cccs1 (configuration not stated) | - | - | - | - | 22 | 27
CCOC(=O)c1c(CSCc2ccccc2)oc2ccc(O)c(CN(C)C)c12 | - | - | - | - | . | .
CCCN(CCC)CCCNC(=S)Nc1ccc2nc(N3CCCC3)cc(C)c2c1 | - | - | - | - | . | 22
COc1ccc(CCNc2ccc(N3C(=O)CC(C)C3=O)cc2[N+](=O)[O-])cc1 (configuration not stated) | - | - | - | - | . | -
CC(C)NC(=S)N/N=C/C1=CCC2CC1C2(C)C (configuration not stated) | 51 | - | - | - | - | -
C=CCn1cc(/C=N/Nc2nc3ccccc3[nH]2)c2ccccc21 | - | 47.9 | - | 47.2 | - | -
NC(=O)Cn1c(=O)n(CCC(=O)NCCSCc2ccccc2)c(=O)c2ccccc21 | - | - | - | - | . | -
CCOC(=O)c1cc(-c2ccc(OC)cc2)nc2c1c(C)nn2CCC#N | - | - | - | - | 20 | 26
CCOc1cc(/C=N/NC(=O)c2ccncc2)cc(Cl)c1OS(C)(=O)=O | - | - | - | - | - | -
CCC(Oc1nc2ccccc2nc1-c1ccccc1NC(C)=O)C(=O)c1ccccc1 (configuration not stated) | - | - | - | - | 19.7 | 32.9
COc1ccc(NC(C)=O)cc1NC(=O)c1ccc(Cl)cc1 | - | - | - | - | . | -
SMILES | m-calpain inh | NPY-Y1 PAM-ag | TbHK1 inh | NPY2 pot ag | NPY-Y2 antag | NPY-Y1 antag
CCCCC[n+]1cccc2c3ccccc3ccc21 | - | - | - | - | . | -
COc1ccc(CN(CCN(C)C)Cc2ccccc2)c(OC)c1 | - | - | - | - | 20 | 23
CC(CCc1ccccc1)NC(=O)/C=C/c1ccccc1 (configuration not stated) | - | - | - | - | - | -
CCOC(=O)CCNC(=O)Nc1ccc2nc(C)n(Cc3cccc(Cl)c3)c(=O)c2c1 | 66 | - | - | - | - | -
COc1ccc(N(C(=O)/C=C/c2ccccc2)C2=CC3CCC(C2)N3C)cc1 (configuration not stated) | - | - | - | - | . | .
CC(C)CC(=O)Nc1c2c(nn1-c1ccc(F)cc1)CSC2 | - | 93 | - | 100 | - | -
O=C(O)/C=C\C(=O)Nc1ccccc1C(=O)N1CCN(c2ccc(Cl)cc2)CC1 | - | 90.7 | - | 31.2 | - | -
CC(C)On1c(SCC(=O)N(C)C)nc2ccccc2c1=O | - | - | - | - | . | .
COc1cccc(N2C(=O)/C(=C\c3cccs3)NC2=S)c1 | - | 48 | - | 69 | . | -
CCNc1nc2ccccc2[nH]1 | - | - | - | - | - | -
